Laboratory results taken from publication PMC10947042 (Chemmedchem, 2022).
Each block holds one compound with its values, some of them ahead of it.

Key:
[1] = Solubility in the buffer solution; assay type: physicochemical
[2] = test system: HER14 cells; assay: Receptor-mediated endocytosis assay, HER14 cells; assay type: cell-based
How it was run: (§1)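 Cells grown in DMEM/10 % FCS, then serum‑free DMEM for 16 h. Compound added 30 min (final DMSO ≤1 %), then Tfn‑TxR (final 5.0 μg/mL) or EGF‑TxR (final 1.0 μg/mL) as applicable, 10 min at 37 °C. Surface ligand stripped with ice‑cold acid wash (pH 2.8), 4 % PFA fix, DAPI stain, fluorescence microscopy. Quantified as integrated intensity per cell, % of vehicle control.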

[3] = test system: B35 cells; assay: Receptor-mediated endocytosis assay, B35 cells; assay type: cell-based
How it was run: as §1

[4] = test system: B104 cells; assay: Receptor-mediated endocytosis assay, B104 cells; assay type: cell-based
How it was run: as §1

[5] = Rat blood plasma stability; assay type: in vitro ADME; settings: 5 % rat blood plasma, Figure 3E
[6] = test system: HeLa cells; assay: Receptor-mediated endocytosis assay, HeLa cells; assay type: cell-based
How it was run: as §1

[7] = test system: Swiss 3T3 cells; assay: Receptor-mediated endocytosis assay, Swiss 3T3 cells; assay type: cell-based
How it was run: as §1

[8] = test system: A431 cells; assay: Receptor-mediated endocytosis assay, A431 cells; assay type: cell-based; settings: 30 μM, data not shown
[9] = test system: dynamin I; assay: Malachite Green GTPase assay, dynamin I; assay type: biochemical, sheep; settings: increasing GTP or phospholipid (PS) concentration, Figure 2
How it was run: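 GTP 0.3 mM, PS liposomes ~4 μg/ml (GTP or PS varied). Compound present; 30 min, 37 °C; EDTA stop; malachite green A650 against phosphate standard. Basal subtracted; Michaelis‑Menten and Lineweaver‑Burk fits.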

[10] = test system: dyn II; settings: read-out: dyn II IC50; cited from earlier work
[11] = test system: dynamin I; settings: read-out: IC50 for dynamin I inhibition; in vitro dynamin I GTPase; cited from earlier work
[12] = test system: COS7 cells; assay: Receptor-mediated endocytosis assay, COS7 cells; assay type: cell-based; settings: at up to 300 μM
How it was run: as §1

solubility in the buffer solution / under physiological conditions [1]: insoluble
Structure (SMILES): CC(C)(C)C(=O)Oc1ccc(C=C(C#N)C(=O)NCCCNC(=O)C(C#N)=Cc2ccc(OC(=O)C(C)(C)C)c(OC(=O)C(C)(C)C)c2)cc1OC(=O)C(C)(C)C [Compound 9, 2,2‐Dimethylpropionic acid 5‐[2‐(3‐{3‐[3,4‐bis‐(2,2‐dimethylpropionyloxy)phenyl]‐2‐cyanoacryloylamino}propylcarbamoyl)‐2‐cyanovinyl]‐2‐(2,2‐dimethylpropionyloxy)phenyl ester]

time until hydrolysis was complete [5]: ≈ 60 min
Structure (SMILES): CCC(=O)Oc1ccc(C=C(C#N)C(=O)NCCCNC(=O)C(C#N)=Cc2ccc(OC(=O)CC)c(OC(=O)CC)c2)cc1OC(=O)CC [Compound 4, Propionic acid 5‐(2‐{3‐[3‐(3,4‐bis‐propionyloxyphenyl)‐2‐cyanoacryloylamino]propylcarbamoyl}‐2‐cyanovinyl)‐2‐propionyloxyphenyl ester]
transferrin and EGF uptake (where applicable) ([2]; 30 μM, data not shown): inhibited transferrin and EGF uptake
transferrin and EGF uptake (where applicable) ([3]; 30 μM, data not shown): inhibited transferrin and EGF uptake
transferrin and EGF uptake (where applicable) ([4]; 30 μM, data not shown): inhibited transferrin and EGF uptake
effect on EGF‐TxR uptake (CME) ([6]; 30 μM): marked reduction in CME
transferrin and EGF uptake (where applicable) ([7]; 30 μM, data not shown): inhibited transferrin and EGF uptake
transferrin and EGF uptake (where applicable) [8]: inhibited transferrin and EGF uptake

Structure (SMILES): CC(=O)Oc1ccc(C=C(C#N)C(=O)NCCCNC(=O)C(C#N)=Cc2ccc(OC(C)=O)c(OC(C)=O)c2)cc1OC(C)=O [Compound 3, Acetic acid 2‐acetoxy‐5‐(2‐cyano‐2‐{3‐[2‐cyano‐3‐(3,4‐diacetoxyphenyl)acryloylamino]propylcarbamoyl}vinyl)phenyl ester]
solubility in the buffer solution / under physiological conditions [1]: insoluble

mode of dynamin inhibition [9]: non‐GTP and non‐lipid dependent manner
Structure (SMILES): N#CC(=Cc1ccc(O)c(O)c1)C(=O)NCCCNC(=O)C(C#N)=Cc1ccc(O)c(O)c1 [Compound 2, 2‐Cyano‐N‐{3‐[2‐cyano‐3‐(3,4‐dihydroxyphenyl)acryloylamino]propyl}‐3‐(3,4‐dihydroxyphenyl)acrylamide]
endocytosis block ([2]; 100 μM, not shown): essentially complete
endocytosis block ([3]; at up to 300 μM): largely ineffective
IC50 [10]: 500 nM
endocytosis block ([4]; 100 μM, not shown): essentially complete
IC50 [11]: 1700 ± 2000 nM
endocytosis block [12]: largely ineffective
effect on EGF‐TxR uptake (CME) ([6]; 100 μM): no effect on CME
endocytosis block ([6]; at up to 300 μM): largely ineffective
endocytosis block (TxR‐Tfn uptake) ([7]; 100 μM): essentially complete

solubility in the buffer solution / under physiological conditions [1]: insoluble
Structure (SMILES): CCCCCC(=O)Oc1ccc(C=C(C#N)C(=O)NCCCNC(=O)C(C#N)=Cc2ccc(OC(=O)CCCCC)c(OC(=O)CCCCC)c2)cc1OC(=O)CCCCC [Compound 8, Hexanoic acid 5‐(2‐{3‐[3‐(3,4‐bis‐hexanoyloxyphenyl)‐2‐cyanoacryloylamino]‐propylcarbamoyl}‐2‐cyanovinyl)‐2‐hexanoyloxyphenyl ester]
